Laboratory results from ChEMBL document CHEMBL1687796, “Synthesis and spectrum of the neoglycoside ACHN-490” (2010).
Converted amounts (≈) assume the structure as drawn.

Experiments:
Acinetobacter baumannii = assay: Antibacterial activity against aminoglycoside-susceptible Acinetobacter baumannii by broth microdilution method; format: functional
Serratia marcescens [1] = assay: Antibacterial activity against aminoglycoside-resistant Serratia marcescens expressing ANT(2'')-I by broth microdilution method
Enterobacter cloacae [2] = assay: Antibacterial activity against aminoglycoside-resistant Enterobacter cloacae expressing AAC(3)-2 by broth microdilution method; format: functional
Outline: (§1)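 Clinical aminoglycoside-resistant isolates were each carrying a single aminoglycoside-modifying enzyme. […] MICs were determined by CLSI broth microdilution.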

Serratia marcescens [3] = assay: Antibacterial activity against aminoglycoside-resistant Serratia marcescens expressing ANT(2''), AAC(6') by broth microdilution method; format: functional
Outline: (§2)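 MICs were measured by broth microdilution following CLSI guidance. The strains formed a 25-strain screening panel with diverse aminoglycoside resistance mechanisms. The panel included Gram-negative and S. aureus strains carrying key aminoglycoside-modifying enzymes, strains with altered permeability or efflux, and an armA ribosomal methyltransferase strain.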

Escherichia coli [4] = assay: Antibacterial activity against aminoglycoside-resistant Escherichia coli expressing AAC(3)-2 by broth microdilution method
Serratia marcescens [5] = assay: Antibacterial activity against aminoglycoside-resistant Serratia marcescens expressing AAC(6')-1 by broth microdilution method; format: functional; outline: as §1
Enterobacter cloacae [6] = assay: Antibacterial activity against aminoglycoside-resistant Enterobacter cloacae expressing AAC(6')-1 by broth microdilution method; format: functional; outline: as §1
Citrobacter freundii [7] = assay: Antibacterial activity against aminoglycoside-resistant Citrobacter freundii expressing AAC(6')-1 by broth microdilution method; format: functional; outline: as §1
Klebsiella pneumoniae [8] = assay: Antibacterial activity against aminoglycoside-resistant Klebsiella pneumoniae expressing AAC(3)-2 by broth microdilution method; format: functional; outline: as §1
Pseudomonas aeruginosa [9] = assay: Antibacterial activity against Pseudomonas aeruginosa expressing AAC(3)-1 by broth microdilution method; format: functional
Klebsiella pneumoniae [10] = assay: Antibacterial activity against aminoglycoside-resistant Klebsiella pneumoniae expressing AAC(6')-1 by broth microdilution method; format: functional; outline: as §1
Pseudomonas aeruginosa [11] = assay: Antibacterial activity against aminoglycoside-resistant Pseudomonas aeruginosa expressing AAC(6')-2 by broth microdilution method; format: functional; outline: as §1
Pseudomonas aeruginosa [12] = assay: Antibacterial activity against Pseudomonas aeruginosa by broth microdilution method; format: functional
Outline: (§3)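 MICs were determined by CLSI broth microdilution against clinical isolate panels that included aminoglycoside-resistant isolates. […] MIC90 was derived per group and not calculated when n was <10. Imipenem, ceftobiprole, ciprofloxacin and tigecycline MICs were also determined for the resistant isolates.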

Escherichia coli [13] = assay: Antibacterial activity against aminoglycoside-resistant Escherichia coli expressing AAC(3)-4 by broth microdilution method; format: functional; outline: as §1
Proteus mirabilis = assay: Antibacterial activity against Proteus mirabilis by broth microdilution method; format: functional; outline: as §3
Staphylococcus aureus [14] = assay: microbe, parasite or virus in culture; conditions: ATCC 29213
Citrobacter freundii [15] = assay: Antibacterial activity against aminoglycoside-resistant Citrobacter freundii expressing AAC(3)-2 by broth microdilution method; format: functional; outline: as §1
Staphylococcus aureus [16] = assay: Antibacterial activity against aminoglycoside-resistant Staphylococcus aureus expressing APH(2'') + AAC(6')-1 by broth microdilution method; format: functional; outline: as §1
Klebsiella aerogenes = assay: Antibacterial activity against aminoglycoside-resistant Enterobacter aerogenes expressing AAC(3)-2 by broth microdilution method; format: functional; outline: as §1
Pseudomonas aeruginosa [17] = assay: Antibacterial activity against Pseudomonas aeruginosa expressing mexXY operon by broth microdilution method; format: functional; outline: as §2
Klebsiella oxytoca = assay: Antibacterial activity against aminoglycoside-resistant Klebsiella oxytoca expressing AAC(6')-1 by broth microdilution method; format: functional; outline: as §1
Escherichia coli [18] = assay: Antibacterial activity against aminoglycoside-resistant Escherichia coli expressing ANT(3)-2 by broth microdilution method; format: functional; outline: as §1

| Compound | MIC (Acinetobacter baumannii) [µg/mL] | MIC (Serratia marcescens [1]) [µg/mL] | MIC (Enterobacter cloacae [2]) [µg/mL] | MIC (Serratia marcescens [3]) [µg/mL] | MIC (Serratia marcescens [5]) [µg/mL] | MIC (Enterobacter cloacae [6]) [µg/mL] | MIC (Citrobacter freundii [7]) [µg/mL] | MIC (Klebsiella pneumoniae [8]) [µg/mL] | MIC (Pseudomonas aeruginosa [9]) [µg/mL] | MIC (Klebsiella pneumoniae [10]) [µg/mL] | MIC (Pseudomonas aeruginosa [11]) [µg/mL] | MIC50 (Pseudomonas aeruginosa [12]) [µg/mL] | MIC90 (Pseudomonas aeruginosa [12]) [µg/mL] | MIC (Escherichia coli [13]) [µg/mL] | MIC50 (Proteus mirabilis) [µg/mL] | MIC90 (Proteus mirabilis) [µg/mL] | MIC (Staphylococcus aureus [14]) [µg/mL] | MIC (Citrobacter freundii [15]) [µg/mL] | MIC (Staphylococcus aureus [16]) [µg/mL] | MIC (Klebsiella aerogenes) [µg/mL] | further results |
| --- | --- | --- | --- | --- | --- | --- | --- | --- | --- | --- | --- | --- | --- | --- | --- | --- | --- | --- | --- | --- | --- |
| NCC[C@H](O)C(=O)N[C@@H]1C[C@H](N)[C@@H](O[C@H]2O[C@H](CN)[C@@H](O)[C@H](O)[C@H]2O)[C@H](O)[C@H]1O[C@H]1O[C@H](CO)[C@@H](O)[C@H](N)[C@H]1O [AMIKACIN] | 2 (≈ 3.42 µM) | 2 (≈ 3.42 µM) | 4 (≈ 6.83 µM) | 8 (≈ 13.7 µM) | 30 (≈ 51.2 µM) | 30 (≈ 51.2 µM) | 30 (≈ 51.2 µM) | 4 (≈ 6.83 µM) | 4 (≈ 6.83 µM) | 30 (≈ 51.2 µM) | 14 (≈ 23.9 µM) | 16 (≈ 27.3 µM) | > 64 | 2 (≈ 3.42 µM) | 8 (≈ 13.7 µM) | 64 (≈ 109 µM) | 4 (≈ 6.83 µM) | 4 (≈ 6.83 µM) | 18 | 4 (≈ 6.83 µM) | MIC (Escherichia coli [4]): 4 µg/mL (≈ 6.83 µM); MIC (Pseudomonas aeruginosa [17]): 4 µg/mL (≈ 6.83 µM); MIC (Klebsiella oxytoca): 30 µg/mL (≈ 51.2 µM) |
| CN[C@@H]1[C@@H](O)[C@@H](O[C@@H]2[C@@H](O)[C@H](O[C@H]3OC(CNCCO)=CC[C@H]3N)[C@@H](N)C[C@H]2NC(=O)[C@@H](O)CCN)OC[C@]1(C)O [PLAZOMICIN] | 4 (≈ 6.75 µM) | 1 (≈ 1.69 µM) | 1 (≈ 1.69 µM) | 2 (≈ 3.37 µM) | 1 (≈ 1.69 µM) | 1 (≈ 1.69 µM) | 1 (≈ 1.69 µM) | 1 (≈ 1.69 µM) | 8 (≈ 13.5 µM) | 1 (≈ 1.69 µM) | 6 (≈ 10.1 µM) | 8 (≈ 13.5 µM) | 64 (≈ 108 µM) | 1 (≈ 1.69 µM) | 4 (≈ 6.75 µM) | 8 (≈ 13.5 µM) | 1 (≈ 1.69 µM) | 1 (≈ 1.69 µM) | 1 | 1 (≈ 1.69 µM) | MIC (Escherichia coli [18]): 2 µg/mL (≈ 3.37 µM); MIC (Pseudomonas aeruginosa [17]): 8 µg/mL (≈ 13.5 µM); MIC (Klebsiella oxytoca): 1 µg/mL (≈ 1.69 µM) |
